Activity, Drug uptake and IC50 data for 1 compound are collected here from ChEMBL document CHEMBL2176901, “Pyrrolo[3,4-h]quinolinones a new class of photochemotherapeutic agents” (Bioorg Med Chem, 2011).

The subject of data set [1] is Nucleic Acid. In words: Binding affinity to salmon testes DNA at drug/DNA ratio of 0.03 by linear dichroism analysis. Format: nucleic-acid assay. Conditions: Salmonidae. The gist of the method:
(§1)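 Flow linear dichroism in 10 mM phosphate buffer pH 7.2. Samples oriented in a rotating cylindrical cuvette (0.14 cm path, 800 rpm) at several drug/DNA ratios.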

Data set [2] relates to Jurkat. In words: Induction of apoptosis in 3.75 J/cm'2 UV-A irradiated human Jurkat cells assessed as late apoptotic cells at 5 uM after 24 hrs by Annexin-V-FITC and propidium iodide based flow cytometry (reference value: 2.9 %). Format: functional.
The test system of data set [3] is MCF7. In words: Phototoxicity in 2.5 J/cm'2 UV-A irradiated human MCF7 cells assessed as cell viability after 72 hrs by MTT assay in presence of radical scavenger DMTU. Format: functional, cell-based. In a few lines: (§2)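 MCF-7 cells given compound plus scavenger in HBSS, 30 min at 37 °C, then UV-A (2.5 J/cm², 365 nm lamp). Medium replaced; viability by MTT after 72 h. Means ± SEM of at least three independent experiments.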
Background: Formazan colour is commonly taken as a measure of viable cells.

In data set [4] the test system is Jurkat. In words: Induction of apoptosis in 3.75 J/cm'2 UV-A irradiated human Jurkat cells assessed as early apoptotic cells at 10 uM after 24 hrs by Annexin-V-FITC and propidium iodide based flow cytometry (reference value: 1.9 %). Format: functional. On the technique in general: In flow cytometry, cells or beads pass a laser one at a time.
A short description of data set [5]: Drug uptake in lysosome of human NCTC-2544 cells at 10 uM after 2 hrs by fluorescence microphotography. Conditions: nctc-2544, 2 h. Format: ADME, cell-based. The gist of the method:
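NCTC-2544 cells attached in Petri dishes, given compound at 10 μM for 2 h, washed with HBSS. Then 30 min with Rhodamine 123 (mitochondria), LysoTracker RED, CellMask Orange (plasma membrane) or ER-Tracker. Blue compound fluorescence overlaid on probe images by video-confocal microscopy.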

The subject of the next data set is HL-60. Kind of data set: Phototoxicity in 2.5 J/cm'2 UV-A irradiated human HL60 cells after 72 hrs by MTT assay. The settings on record: HL-60, light or radiation study. It is filed as functional, cell-based. The gist of the method:
(§3)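 HL-60 and Jurkat (8×10³/well, RPMI-1640) and MCF-7, LoVo, NCTC-2544 (5×10³/well; DMEM or Ham's F12) preincubated 18 h at 37 °C, 5% CO₂. Compound in DMSO diluted in HBSS pH 7.2, 30 min at 37 °C, then UV-A at 2.5 or 3.75 J/cm². Medium replaced, 72 h incubation, MTT read-out. IC50 as mean ± SEM of three experiments.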

Data set [6] has as its system Jurkat. Kind of data set: Induction of apoptosis in UV-A irradiated human Jurkat cells assessed as increase in number of damaged lysosomes after 6 to 24 hrs by acridine orange- based flow cytometry. It is filed as functional, cell-based. In a few lines: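 Lysosomal stability in Jurkat cells 6, 12 and 24 h after UV-A (2.5 J/cm²) with compound. Cells resuspended in RPMI-1640 with 1 µM acridine orange; flow cytometry, excitation 488 nm, emission in FL3. Mean ± SEM of three experiments.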

Data set [7] has as its system Jurkat. Kind of data set: Phototoxicity in 2.5 J/cm'2 UV-A irradiated human Jurkat cells after 72 hrs by MTT assay. It is filed as functional, cell-based. Conditions: light or radiation study. In a few lines: as §3
Data set [8] concerns MCF7. In words: Phototoxicity in 2.5 J/cm'2 UV-A irradiated human MCF7 cells assessed as cell viability after 72 hrs by MTT assay in presence of radical scavenger DABCO. It is filed as functional, cell-based. In a few lines:
as §2

Data set [9] concerns Nucleic Acid. In words: Binding affinity to salmon testes DNA at drug/DNA ratio of 0.02 by linear dichroism analysis. It is filed as nucleic-acid assay. The settings on record: Salmonidae. The gist of the method: as §1

Each structure is given as a SMILES string. pIC50: −log10 of the molar value. Calls of active or inactive are those of the source. The rule behind the calls is not given here.

One may read the pIC50 as −log10 of the IC50, conventionally taken in molar units. Low readings indicate a high IC50, high ones a low IC50.

Turning to `CCOC(=O)c1c2c(c(C)n1C)-c1c(cc(S(=O)(=O)c3ccccc3)c(=O)n1C)CC2`, the outcome in the data set with Nucleic Acid [1], with MCF7 [3], in the data set with MCF7 [8] and with Nucleic Acid [9] was inactive. The Activity came to 11% in the data set on Jurkat [2] and 23.9% in the data set on Jurkat [4]. For the same compound, the Drug uptake result in data set [5] is “Active”. In addition, the pIC50 in the data set with HL-60 and in the data set on Jurkat [7] was 5.92 in each case. The result in the data set with Jurkat [6] was Active.
